Measured values reported in ChEMBL document CHEMBL3864147, “Antioxidant and anti-inflammatory neolignans from the seeds of hawthorn” (Bioorg Med Chem Lett, 2016).
pIC50: −log10 of the molar value.

Tests used:
[1] = Antiinflammatory activity in mouse RAW264.7 cells assessed as inhibition of LPS-induced TNFalpha production after 24 hrs by ELISA; type: functional, cell-based; conditions: RAW264.7, 24 h
In short: (§1)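 RAW264.7 cells plated at 5 × 10^5/mL, pre-treated with samples at 100, 50, 10 or 1 µM, then stimulated with LPS (100 ng/mL) for 24 h. TNF-α in the medium measured by ELISA kit per manufacturer's instructions and quantified from a standard curve; silybin as positive control.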

[2] = Antiinflammatory activity in mouse RAW264.7 cells assessed as inhibition of LPS-induced nitric oxide production after 24 hrs by Griess assay; type: functional, cell-based; conditions: RAW264.7, 24 h
In short: (§2)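 RAW264.7 cells (5 × 10^5/mL) pre-treated with samples at 100, 50, 10 or 1 µM, then LPS (100 ng/mL) for 24 h. Nitrite in medium measured by mixing with equal volume Griess reagent (1% sulfanilamide in 5% H3PO4, 0.1% N-naphthyl-ethylenediamine), 10 min at 37 °C, absorbance 540 nm; quantified against NaNO2 standard curve; minocycline as positive control.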

[3] = Antiinflammatory activity in mouse RAW264.7 cells assessed as inhibition of LPS-induced TNFalpha production at 100 uM after 24 hrs by ELISA relative to control; type: functional; conditions: RAW264.7, 24 h; in short: as §1
[4] = Antioxidant activity assessed as ferric ion reducing activity by measuring Fe2+ levels using fe3+-TPTZ at 3000 ug/ml after 30 mins by FRAP assay; type: functional
In short: (§3)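 FRAP reagent: 300 mM acetate buffer pH 3.6, 10 mM TPTZ in 40 mM HCl, 20 mM FeCl3. Sample (3000, 1500, 750, 375 µg/mL solutions) mixed with reagent, 30 min at 37 °C, absorbance 593 nm. Values expressed as µM Fe2+ from FeSO4 calibration curve (5–450 µM).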

[5] = Antiinflammatory activity in mouse RAW264.7 cells assessed as inhibition of LPS-induced nitric oxide production at 50 uM after 24 hrs by Griess assay relative to control; type: functional; conditions: RAW264.7, 24 h; in short: as §2
[6] = Antiinflammatory activity in mouse RAW264.7 cells assessed as inhibition of LPS-induced TNFalpha production at 1 uM after 24 hrs by ELISA relative to control; type: functional; conditions: RAW264.7, 24 h; in short: as §1
[7] = Antioxidant activity assessed as ferric ion reducing activity by measuring Fe2+ levels using fe3+-TPTZ at 375 ug/ml after 30 mins by FRAP assay; type: functional; in short: as §3
[8] = Antioxidant activity assessed as ABTS radical scavenging activity after 30 mins; type: functional
In short: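 ABTS radical generated by 7 mM ABTS plus 2.4 mM potassium persulfate, 12 h dark at room temperature, diluted in ethanol to OD 0.700 at 734 nm. Samples at several concentrations mixed with ABTS+ solution, 30 min at 37 °C, read at 734 nm; ethanol blank; percent scavenging calculated relative to blank.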

[9] = Antiinflammatory activity in mouse RAW264.7 cells assessed as inhibition of LPS-induced TNFalpha production at 10 uM after 24 hrs by ELISA relative to control; type: functional; conditions: RAW264.7, 24 h; in short: as §1
[10] = Antioxidant activity assessed as DPPH radical scavenging activity incubated in dark for 30 mins; type: functional
In short: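 Samples (0.4 mM stock, 5–40 µL series) and DPPH (2 mM stock, 20 µL) in ethanol, made to 200 µL with ethanol; incubated 30 min in dark at 37 °C; absorbance at 517 nm. Ethanol replaced sample as blank.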

[11] = Antiinflammatory activity in mouse RAW264.7 cells assessed as inhibition of LPS-induced nitric oxide production at 100 uM after 24 hrs by Griess assay relative to control; type: functional; conditions: RAW264.7, 24 h; in short: as §2
[12] = Antioxidant activity assessed as ferric ion reducing activity by measuring Fe2+ levels using fe3+-TPTZ at 1500 ug/ml after 30 mins by FRAP assay; type: functional; in short: as §3
[13] = Antiinflammatory activity in mouse RAW264.7 cells assessed as inhibition of LPS-induced nitric oxide production at 1 uM after 24 hrs by Griess assay relative to control; type: functional; conditions: RAW264.7, 24 h; in short: as §2
[14] = Antioxidant activity assessed as ferric ion reducing activity by measuring Fe2+ levels using fe3+-TPTZ at 750 ug/ml after 30 mins by FRAP assay; type: functional; in short: as §3
[15] = Antiinflammatory activity in mouse RAW264.7 cells assessed as inhibition of LPS-induced TNFalpha production at 50 uM after 24 hrs by ELISA relative to control; type: functional; conditions: RAW264.7, 24 h; in short: as §1
[16] = Antiinflammatory activity in mouse RAW264.7 cells assessed as inhibition of LPS-induced nitric oxide production at 10 uM after 24 hrs by Griess assay relative to control; type: functional; conditions: RAW264.7, 24 h; in short: as §2
Mus musculus = organism: Mus musculus; experiment: Cytotoxicity against mouse RAW264.7 cells assessed as effect on cell viability at 100 uM preincubated for 1 hr followed by LPS stimulation measured after 24 hrs by MTT assay; type: toxicity, cell-based; conditions: raw264.7, 24 h
In short: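 RAW264.7 cells in DMEM with 10% FBS and penicillin/streptomycin at 37 °C, 5% CO2, seeded 5 × 10^5 cells/well; treated with samples (100 µM) 1 h, then LPS (100 ng/mL) 24 h. MTT (0.25 mg/mL) added for 4 h; formazan read at 540 nm; untreated cells as control.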

## COc1cc([C@H](O)[C@@H](CO)Oc2ccc([C@@H](O)[C@H](O)CO)cc2OC)ccc1O
[1]
  pIC50: 4.07
[2]
  pIC50: < 4.00
[3]
  inhibition at 100 µM: 55.6%
[4]
  Activity: 55.8 µmol/L
[5]
  inhibition at 50 µM: 3.1%
[6]
  inhibition at 1 µM: 3.9%
[7]
  Activity: 9.4 µmol/L
[8]
  pIC50: 5.02
[9]
  inhibition at 10 µM: 26.2%
[10]
  pIC50: 4.08
[11]
  inhibition at 100 µM: 6.3%
[12]
  Activity: 29.4 µmol/L
[13]
  inhibition at 1 µM: -3.6%
[14]
  Activity: 16 µmol/L
[15]
  inhibition at 50 µM: 32.3%
[16]
  inhibition at 10 µM: 1.1%
Mus musculus
  Activity: Non-Toxic

## COc1cc([C@@H](O)[C@@H](CO)Oc2ccc([C@@H](OC)[C@H](O)CO)cc2OC)ccc1O
[1]
  pIC50: 4.32
[2]
  pIC50: < 4.00
[3]
  inhibition at 100 µM: 69.3%
[4]
  Activity: 102 µmol/L
[5]
  inhibition at 50 µM: 3.8%
[6]
  inhibition at 1 µM: 4.5%
[7]
  Activity: 32.5 µmol/L
[8]
  pIC50: 4.89
[9]
  inhibition at 10 µM: 24.5%
[10]
  pIC50: 3.94
[11]
  inhibition at 100 µM: 8.2%
[12]
  Activity: 78.3 µmol/L
[13]
  inhibition at 1 µM: 0.3%
[14]
  Activity: 54.1 µmol/L
[15]
  inhibition at 50 µM: 42.4%
[16]
  inhibition at 10 µM: -2.2%
Mus musculus
  Activity: Non-Toxic

## COc1cc([C@@H](O)[C@H](CO)Oc2c(OC)cc([C@@H](O)[C@H](O)CO)cc2OC)ccc1O
[1]
  pIC50: < 4.00
[2]
  pIC50: < 4.00
[3]
  inhibition at 100 µM: 47%
[4]
  Activity: 119 µmol/L
[5]
  inhibition at 50 µM: 2.7%
[6]
  inhibition at 1 µM: 5.1%
[7]
  Activity: 35.9 µmol/L
[8]
  pIC50: 4.97
[9]
  inhibition at 10 µM: 13.7%
[10]
  pIC50: 3.94
[11]
  inhibition at 100 µM: 3.4%
[12]
  Activity: 84.6 µmol/L
[13]
  inhibition at 1 µM: 0.6%
[14]
  Activity: 58.1 µmol/L
[15]
  inhibition at 50 µM: 28.2%
[16]
  inhibition at 10 µM: 1.3%
Mus musculus
  Activity: Non-Toxic

## CN(C)c1ccc(O)c2c1C[C@H]1C[C@H]3[C@H](N(C)C)C(O)=C(C(N)=O)C(=O)[C@@]3(O)C(O)=C1C2=O [MINOCYCLINE]
[2]
  pIC50: 4.26
[5]
  inhibition at 50 µM: 51.8%
[11]
  inhibition at 100 µM: 59.7%
[13]
  inhibition at 1 µM: 15.6%
[16]
  inhibition at 10 µM: 22.7%

## COc1cc([C@@H](O)[C@@H](CO)Oc2ccc([C@@H](O)[C@H](O)CO)cc2OC)ccc1O
[1]
  pIC50: 4.03
[2]
  pIC50: < 4.00
[3]
  inhibition at 100 µM: 52.5%
[4]
  Activity: 66.3 µmol/L
[5]
  inhibition at 50 µM: 2.6%
[6]
  inhibition at 1 µM: 2.4%
[7]
  Activity: 12 µmol/L
[8]
  pIC50: 4.97
[9]
  inhibition at 10 µM: 21.2%
[10]
  pIC50: 4.05
[11]
  inhibition at 100 µM: 4.4%
[12]
  Activity: 26 µmol/L
[13]
  inhibition at 1 µM: -1.2%
[14]
  Activity: 18.5 µmol/L
[15]
  inhibition at 50 µM: 30.8%
[16]
  inhibition at 10 µM: -2.9%
Mus musculus
  Activity: Non-Toxic

## COc1cc(C2Oc3cc([C@H]4Oc5cc(O)cc(O)c5C(=O)[C@@H]4O)ccc3OC2CO)ccc1O (stereo not given in full) [SILIBININ]
[1]
  pIC50: 4.16
[3]
  inhibition at 100 µM: 53.8%
[6]
  inhibition at 1 µM: 10.3%
[9]
  inhibition at 10 µM: 27%
[15]
  inhibition at 50 µM: 47%

## COc1cc([C@@H](O)[C@H](CO)Oc2ccc([C@@H](OC)[C@H](CO)c3ccc(O)c(OC)c3)cc2OC)ccc1O
[1]
  pIC50: < 4.00
[2]
  pIC50: 4.01
[3]
  inhibition at 100 µM: 18.4%
[4]
  Activity: 116 µmol/L
[5]
  inhibition at 50 µM: 34.2%
[6]
  inhibition at 1 µM: 1.3%
[7]
  Activity: 60.8 µmol/L
[8]
  pIC50: 5.23
[9]
  inhibition at 10 µM: 3.2%
[10]
  pIC50: 4.36
[11]
  inhibition at 100 µM: 57.3%
[12]
  Activity: 121 µmol/L
[13]
  inhibition at 1 µM: 7%
[14]
  Activity: 89.5 µmol/L
[15]
  inhibition at 50 µM: 5.2%
[16]
  inhibition at 10 µM: 19.2%
Mus musculus
  Activity: Non-Toxic

## COc1cc([C@@H](O)[C@@H](CO)Oc2c(OC)cc([C@@H](O)[C@H](O)CO)cc2OC)ccc1O
[1]
  pIC50: < 4.00
[2]
  pIC50: < 4.00
[3]
  inhibition at 100 µM: 45.8%
[4]
  Activity: 127 µmol/L
[5]
  inhibition at 50 µM: 1.1%
[6]
  inhibition at 1 µM: 2.3%
[7]
  Activity: 37.1 µmol/L
[8]
  pIC50: 4.93
[9]
  inhibition at 10 µM: 14.1%
[10]
  pIC50: 3.86
[11]
  inhibition at 100 µM: 2.7%
[12]
  Activity: 89.1 µmol/L
[13]
  inhibition at 1 µM: -3.1%
[14]
  Activity: 60 µmol/L
[15]
  inhibition at 50 µM: 23.2%
[16]
  inhibition at 10 µM: -1.8%
Mus musculus
  Activity: Non-Toxic

## COc1cc([C@@H](CO)[C@H](OC)c2ccc(O[C@H](CO)[C@@H](O)c3ccc(O)c(OC)c3)c(OC)c2)ccc1O
[1]
  pIC50: < 4.00
[2]
  pIC50: 4.20
[3]
  inhibition at 100 µM: 17.1%
[4]
  Activity: 128 µmol/L
[5]
  inhibition at 50 µM: 42.1%
[6]
  inhibition at 1 µM: -1.2%
[7]
  Activity: 45.8 µmol/L
[8]
  pIC50: 5.11
[9]
  inhibition at 10 µM: 2.9%
[10]
  pIC50: 4.17
[11]
  inhibition at 100 µM: 61.2%
[12]
  Activity: 106 µmol/L
[13]
  inhibition at 1 µM: 5.7%
[14]
  Activity: 73 µmol/L
[15]
  inhibition at 50 µM: 9.3%
[16]
  inhibition at 10 µM: 22.1%
Mus musculus
  Activity: Non-Toxic

## Cc1c(C)c2c(c(C)c1O)CCC(C)(C(=O)O)O2 (stereo not given) [TROLOX]
[4]
  Activity: 172 µmol/L
[7]
  Activity: 51.7 µmol/L
[8]
  pIC50: 4.74
[10]
  pIC50: 4.52
[12]
  Activity: 185 µmol/L
[14]
  Activity: 96.9 µmol/L
